Laboratory results: ChEMBL document CHEMBL1124308, “Renin inhibitors. Dipeptide analogues of angiotensinogen utilizing a structurally modified phenylalanine residue to impart proteolytic stability” (J Med Chem, 1988)

How the values were obtained:
Renin [1] = molecular target: T1, Renin (Homo sapiens, UniProt P00797); experiment: Inhibition of human plasma renin (pH 7.4); type: cell-free
T1 sequence (P00797 whole entry): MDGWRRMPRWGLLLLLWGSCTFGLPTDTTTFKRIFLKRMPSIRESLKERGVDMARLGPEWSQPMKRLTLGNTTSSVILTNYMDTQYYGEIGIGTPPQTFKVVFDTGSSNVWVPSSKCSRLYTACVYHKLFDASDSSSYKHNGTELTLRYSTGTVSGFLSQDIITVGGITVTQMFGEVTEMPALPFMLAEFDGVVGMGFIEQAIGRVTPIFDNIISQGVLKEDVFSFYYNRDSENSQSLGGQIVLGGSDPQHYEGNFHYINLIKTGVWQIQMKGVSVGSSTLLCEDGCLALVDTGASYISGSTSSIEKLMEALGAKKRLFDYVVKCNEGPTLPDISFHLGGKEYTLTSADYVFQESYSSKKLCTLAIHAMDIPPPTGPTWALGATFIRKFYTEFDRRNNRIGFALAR
In short: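 Plasma renin assay at pH 7.4, adapted from an earlier method: 0.10 M HEPES buffer in place of maleate, incubation lengthened to 2.5 h, and angiotensin I measured by radioimmunoassay on the whole incubation sample. IC50 reported in nM.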

Cathepsin D (Bos taurus) = molecular target: T2, Cathepsin D (Bos taurus) (UniProt P80209); experiment: Inhibition of bovine cathepsin D at 1*10e-5; conditions: concentration not given here
T2 sequence (whole entry): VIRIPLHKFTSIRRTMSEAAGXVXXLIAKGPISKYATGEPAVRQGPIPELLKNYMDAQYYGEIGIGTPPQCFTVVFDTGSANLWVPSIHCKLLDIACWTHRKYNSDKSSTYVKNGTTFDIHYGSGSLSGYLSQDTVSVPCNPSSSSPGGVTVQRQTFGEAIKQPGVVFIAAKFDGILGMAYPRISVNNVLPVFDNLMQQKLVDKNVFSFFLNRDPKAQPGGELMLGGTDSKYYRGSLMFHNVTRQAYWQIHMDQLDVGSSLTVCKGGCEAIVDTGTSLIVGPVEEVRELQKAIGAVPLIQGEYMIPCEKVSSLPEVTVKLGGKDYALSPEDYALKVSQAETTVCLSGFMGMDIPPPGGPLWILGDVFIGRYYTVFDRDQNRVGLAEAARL

Renin [2] = molecular target: T1, Renin; experiment: Inhibition of purified human renin (pH 6.0)
Pepsin A (Sus scrofa) = Pepsin A (Sus scrofa) (UniProt P00791); experiment: Inhibition of porcine pepsin enzyme at 1*10e-5; conditions: concentration not given here
[3] = (§1) Ratio of IC50 value for human plasma renin(pH 7.4) and purified human renin(pH 6.0); type: functional
chymotrypsin = experiment: The compound was tested […] for chymotrypsin susceptibility (degradation); type: ADME
[4] = as §1

Sequence of Pepsin A (Sus scrofa) (P00791 60-385 limits assumed): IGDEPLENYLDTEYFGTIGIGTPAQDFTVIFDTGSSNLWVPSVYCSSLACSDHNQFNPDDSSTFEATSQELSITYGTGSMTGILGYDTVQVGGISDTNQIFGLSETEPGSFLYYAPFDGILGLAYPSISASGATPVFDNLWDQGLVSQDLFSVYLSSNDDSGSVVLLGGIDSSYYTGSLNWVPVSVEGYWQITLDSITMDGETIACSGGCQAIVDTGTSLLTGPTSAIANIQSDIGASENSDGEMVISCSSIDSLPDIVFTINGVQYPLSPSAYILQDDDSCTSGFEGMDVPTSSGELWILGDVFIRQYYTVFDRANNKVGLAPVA

SMILES | IC50 (Renin [1]) | inhibition (Cathepsin D (Bos taurus)) | IC50 (Renin [2]) | inhibition (Pepsin A (Sus scrofa)) | Ratio [3] | half-life (chymotrypsin) | Ratio [4]
CC(C)C[C@H](O)[C@H](O)[C@H](CC1CCCCC1)NC(=O)[C@H](Cc1c[nH]cn1)NC(=O)[C@@H](Cc1ccccc1)NC(=O)N1CCOCC1 | 140 nM | 1% | 14 nM | 2% | 10 | – | –
COc1ccc(C[C@H](NC(=O)N2CCOCC2)C(=O)N[C@@H](Cc2c[nH]cn2)C(=O)N[C@@H](CC2CCCCC2)[C@@H](O)[C@@H](O)CC(C)C)cc1 | – | 3% | – | 4% | 3.2 | – | –
CC(C)C[C@H](O)[C@H](O)[C@H](CC1CCCCC1)NC(=O)[C@H](Cc1c[nH]cn1)NC(=O)[C@H](Cc1ccccc1)NC(=O)N1CCNCC1 | 4.5 nM | 0% | – | 0% | 6.9 | 6.9 min | –
CC(C)C[C@H](O)[C@H](O)[C@H](CC1CCCCC1)NC(=O)[C@H](Cc1c[nH]cn1)NC(=O)[C@@H](CC(=O)N1CCOCC1)Cc1ccccc1 | 1.3 nM | 0% | 0.29 nM | 0% | – | 227 min | 4.5
CC(C)C[C@H](O)[C@H](O)[C@H](CC1CCCCC1)NC(=O)[C@H](Cc1c[nH]cn1)N(C)C(=O)[C@H](Cc1ccccc1)NC(=O)N1CCOCC1 | 2.5 nM | 0% | 0.94 nM | 0% | 2.7 | – | –
CC(C)C[C@H](O)[C@H](O)[C@H](CC1CCCCC1)NC(=O)[C@H](Cc1cnc[nH]1)NC(=O)[C@H](Cc1ccccc1)NC(=O)N1CCOCC1 | 0.89 nM | – | 0.35 nM | – | – | 2.2 min | –
CC(C)C[C@H](O)[C@H](O)[C@H](CC1CCCCC1)NC(=O)[C@H](Cc1cnc[nH]1)NC(=O)[C@H](Cc1ccccc1)NC(=O)N(C)CCO | 0.98 nM | – | 0.55 nM | – | – | 34.3 min | –
COc1ccc(C[C@H](NC(=O)N2CCOCC2)C(=O)N[C@@H](Cc2cnc[nH]2)C(=O)N[C@@H](CC2CCCCC2)[C@@H](O)[C@@H](O)CC(C)C)cc1 | 2.4 nM | – | 0.76 nM | – | – | 727 min | –
CC(C)C[C@H](O)[C@H](O)[C@H](CC1CCCCC1)NC(=O)[C@H](Cc1c[nH]cn1)NC(=O)/C(=C/c1ccccc1)NC(=O)N1CCOCC1 | 5.3 nM | 0% | 0.58 nM | 0% | 9.1 | – | –
CC(C)C[C@H](O)[C@H](O)[C@H](CC1CCCCC1)NC(=O)[C@H](Cc1c[nH]cn1)NC(=O)[C@H](Cc1ccccc1)NC(=O)N(C)C | 3.3 nM | 3% | 0.5 nM | 11% | 6.6 | 17.5 min | –
CC(C)C[C@H](O)[C@H](O)[C@H](CC1CCCCC1)NC(=O)[C@H](Cc1c[nH]cn1)NC(=O)/C(=C/c1ccccc1)CC(=O)N1CCOCC1 | 2.1 nM | 0% | 0.79 nM | 8% | 2.7 | 1260 min | –
CC(C)C[C@H](O)[C@H](O)[C@H](CC1CCCCC1)NC(=O)[C@H](Cc1c[nH]cn1)NC(=O)[C@H](Cc1ccccc1)NC(=O)N1CCC(O)CC1 | 0.68 nM | 2% | 0.42 nM | 4% | 1.6 | 3.3 min | –
CC(C)C[C@H](O)[C@H](O)[C@H](CC1CCCCC1)NC(=O)[C@H](Cc1cnc[nH]1)NC(=O)[C@@H](NC(=O)N1CCOCC1)C(C)(C)c1ccccc1 | 65 nM | – | 2.6 nM | – | – | – | –
CC(C)C[C@H](O)[C@H](O)[C@H](CC1CCCCC1)NC(=O)[C@H](Cc1c[nH]cn1)NC(=O)[C@H](Cc1ccccc1)NC(=O)N1CCOCC1 | – | 0% | – | 0% | – | – | 2.5
CC(C)C[C@H](O)[C@H](O)[C@H](CC1CCCCC1)NC(=O)[C@H](Cc1c[nH]cn1)NC(=O)[C@H](CCc1ccccc1)NC(=O)N1CCOCC1 | 2 nM | 0% | 0.3 nM | 6% | 6.7 | 9.6 min | –
CC(C)C[C@H](O)[C@H](O)[C@H](CC1CCCCC1)NC(=O)[C@H](Cc1c[nH]cn1)NC(=O)[C@@H](NC(=O)N1CCOCC1)C(C)(C)c1ccccc1 | – | 3% | – | 3% | 25 | – | –
CC(C)C[C@H](O)[C@H](O)[C@H](CC1CCCCC1)NC(=O)[C@H](Cc1c[nH]cn1)NC(=O)[C@H](Cc1ccccc1)OC(=O)N1CCOCC1 | 3 nM | 0% | 0.82 nM | 0% | 3.7 | 233 min | –
CC(C)C[C@H](O)[C@H](O)[C@H](CC1CCCCC1)NC(=O)[C@H](Cc1c[nH]cn1)NC(=O)[C@H](Cc1ccccc1)NC(=O)N(C)CCO | – | 0% | – | 3% | 1.8 | – | –
